Results: ChEMBL document CHEMBL1134680, “Iridals are a novel class of ligands for phorbol ester receptors with modest selectivity for the RasGRP receptor subfamily” (J Med Chem, 2001)

Key:
[1] = target: Protein kinase C alpha type (Homo sapiens, UniProt P17252); assay: Binding affinity for PKC alpha (C1b domain)
How it was run: (§1)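 Competition of [3H]PDBu (3.0 nM) binding to partially purified PKCα or bacterially expressed MBP/RasGRP3 fusion (human RasGRP3, amylose-bead purified). Buffer: 50 mM Tris-Cl pH 7.4, 2 mg/mL γ-globulins, 0.1 mM Ca2+, 0.1 mg/mL phosphatidylserine. Incubation was 5 min at 37 °C for PKCα and 5 min at 18 °C for RasGRP3. Nonspecific binding was set with 30 μM PDBu. Bound and free were separated by PEG precipitation and counted.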

[2] = target: T1, Ras guanyl-releasing protein 3 (Homo sapiens, UniProt Q8IV61); assay: Binding affinity for RasGPR3, guanine nucleotide exchange factor; how it was run: as §1
T1 sequence (Q8IV61 whole entry): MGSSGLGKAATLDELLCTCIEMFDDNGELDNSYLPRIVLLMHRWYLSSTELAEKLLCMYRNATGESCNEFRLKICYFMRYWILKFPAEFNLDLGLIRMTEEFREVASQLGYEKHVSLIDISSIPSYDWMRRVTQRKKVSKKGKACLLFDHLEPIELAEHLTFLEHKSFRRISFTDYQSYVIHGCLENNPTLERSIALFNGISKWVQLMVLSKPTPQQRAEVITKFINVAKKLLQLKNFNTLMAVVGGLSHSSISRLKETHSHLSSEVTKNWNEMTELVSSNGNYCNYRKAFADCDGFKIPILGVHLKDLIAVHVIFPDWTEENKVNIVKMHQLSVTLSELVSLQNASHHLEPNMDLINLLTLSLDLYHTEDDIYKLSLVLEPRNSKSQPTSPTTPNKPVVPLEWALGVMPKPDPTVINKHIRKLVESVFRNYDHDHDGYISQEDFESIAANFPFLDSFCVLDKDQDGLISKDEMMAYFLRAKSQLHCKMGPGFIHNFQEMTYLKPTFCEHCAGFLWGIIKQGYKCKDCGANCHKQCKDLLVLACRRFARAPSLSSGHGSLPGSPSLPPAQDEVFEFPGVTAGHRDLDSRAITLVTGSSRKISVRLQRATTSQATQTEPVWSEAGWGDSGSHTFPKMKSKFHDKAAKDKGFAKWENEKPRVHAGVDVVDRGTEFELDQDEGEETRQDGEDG

[3] = tested on: Panel NCI-60 (60 carcinoma cell lines); assay: Inhibition of cell growth in NCI panel of 60 human carcinoma lines; type: functional
[4] = target: T1, Ras guanyl-releasing protein 3; assay: Binding affinity for RasGRP, guanine nucleotide exchange factor

Structure (SMILES)	Ki [1]	Ki [2]	Log 1/GI50 [3]	Ki [4]
C=C(/C=C/C=C(/CCC=C(C)C)COC(C)=O)[C@@H]1CC[C@]2([C@H](CCCO)/C(=C(/C)C=O)CC[C@]2(C)O)[C@@H]1O	83.6 nM	41.7 nM	4.4	–
C=C(C)[C@@]12OC3(c4ccccc4)O[C@@H]1[C@@H]1[C@@H]4O[C@]4(CO)[C@@H](O)[C@]4(O)C(=O)C(C)=C[C@H]4[C@@]1(O3)[C@H](C)[C@H]2OC(=O)/C=C/C=C/c1ccccc1	–	–	5.8	–
CCCCC(=O)O[C@@H]1[C@@H](C)[C@@]2(O)[C@@H](C=C(CO)C[C@]3(O)C(=O)C(C)=C[C@@H]23)[C@@H]2C(C)(C)[C@]12OC(=O)CCC	–	–	4	–
CC1=CC[C@H](C)C(C)(C)[C@@H]1/C=C/C(C)=C\CC[C@@]1(CO)[C@H](CCCO)/C(=C(/C)C=O)CC[C@]1(C)O	75.6 nM	–	4.6	15.5 nM
C=C(C)[C@]12C[C@@H](C)[C@@]34O[C@](/C=C/C=CCCCCCCCCC)(O[C@@H]1[C@@H]3[C@@H]1O[C@]1(CO)[C@@H](O)[C@]1(O)C(=O)C(C)=C[C@H]14)O2	–	–	4.7	–
C=C(C)[C@@]12C[C@@H](COC(=O)c3ccccc3)[C@@]34OC5(O[C@@H]1[C@@H]3[C@@H]1O[C@]1(CO)[C@@H](O)[C@@]1(O)[C@H]4[C@H]([C@H](C)[C@@H]1OC(=O)c1ccccc1)[C@H](C)CCCCCC[C@H]5O)O2 [GNIDIMACRIN]	–	–	4	–
CC1=C[C@H]2[C@@]3(O)[C@H](C)[C@@H](O)[C@]4(O)[C@H]([C@@H]3C=C(CO)C[C@]2(O)C1=O)C4(C)C [PHORBOL]	–	–	4.3	–
CC(=O)O[C@@]12C[C@@H](C)[C@@]3(O)[C@@H](C=C(CO)C[C@]4(O)C(=O)C(C)=C[C@@H]34)[C@@H]1C2(C)C [PROSTRATIN]	–	–	3	–
